Data published in ChEMBL document CHEMBL5512625, “Design, synthesis, and biological evaluation of first-in-class indomethacin-based PROTACs degrading SARS-CoV-2 main protease and with broad-spectrum antiviral activity” (Eur J Med Chem, 2024).
The source made the active and inactive calls. No cut-off for these calls is given here.

Legend:
Assay type in all cases: cell-based
[1] = target: T1, von Hippel-Lindau disease tumor suppressor-SARS-Cov-2 polyprotein (Severe acute respiratory syndrome coronavirus 2) (UniProt P40337+P0DTD1); assay: (§1) PROTAC activity at human VHL/FLAG-nsp4-tagged SARS CoV-2 MPro overexpressed in HEK293T cells assessed as protein degradation pretreated for 2 hrs followed by viral protein transfection measured after 24 hrs by Western blot analysis; conditions: time 26.0 hrs
T1 sequence (P40337 whole entry, looked up, other chains not shown): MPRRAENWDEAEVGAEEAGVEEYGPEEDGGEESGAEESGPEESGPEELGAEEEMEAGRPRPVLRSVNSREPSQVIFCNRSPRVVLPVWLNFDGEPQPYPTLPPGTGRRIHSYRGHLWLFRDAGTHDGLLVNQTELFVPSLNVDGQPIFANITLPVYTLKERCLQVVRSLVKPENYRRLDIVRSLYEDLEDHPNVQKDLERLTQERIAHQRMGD
Summary of the method: (§2)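 293T cells pretreated 2 h with compound (1–25 µM) or 0.1% DMSO, then transfected with FLAG-nsp4-Mpro plasmid and kept 24 h with compound. Western blot for Mpro with β-actin loading control. Densitometry from 2–3 independent experiments; DC50 by nonlinear regression, plus % degradation at the top concentration.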

[2] = target: Replicase polyprotein 1ab (Severe acute respiratory syndrome coronavirus 2) (UniProt P0DTD1); assay: Effect on catalytic activity of FLAG-nsp4-tagged SARS CoV-2 MPro overexpressed in HEK293T cells pretreated for 2 hrs followed by viral protein transfection measured after 24 hrs by Western blot analysis; conditions: time 26.0 hrs
Summary of the method: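 293T cells pretreated 2 h, then transfected with FLAG-nsp4-Mpro plasmid and kept 24 h with compound. Western blot with anti-Mpro antibody reads cleavage: release of ~34 kDa mature Mpro versus the uncleaved upper band.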

[3] = target: Replicase polyprotein 1ab (Severe acute respiratory syndrome coronavirus 2) (UniProt P0DTD1); assay: Effect on catalytic activity of FLAG-nsp4-tagged SARS CoV-2 MPro overexpressed in HEK293T cells by FRET assay
[4] = target: T1, von Hippel-Lindau disease tumor suppressor-SARS-Cov-2 polyprotein (Severe acute respiratory syndrome coronavirus 2); assay: PROTAC activity at human VHL/FLAG-nsp4-tagged SARS CoV-2 MPro overexpressed in HEK293T cells assessed as protein degradation at 25 uM pretreated for 2 hrs followed by viral protein transfection measured after 24 hrs by Western blot analysis; conditions: time 26.0 hrs; summary of the method: as §2
[5] = target: von Hippel-Lindau disease tumor suppressor-SARS-Cov-2 polyprotein (Severe acute respiratory syndrome coronavirus 2, UniProt P40337+P0DTD1); assay: as §1; summary of the method: as §2
Chain of von Hippel-Lindau disease tumor suppressor-SARS-Cov-2 polyprotein (P40337 whole entry, other chains not shown): as the sequence (P40337 whole entry, looked up, other chains not shown) above

[6] = target: T1, von Hippel-Lindau disease tumor suppressor-SARS-Cov-2 polyprotein (Severe acute respiratory syndrome coronavirus 2); assay: PROTAC activity at human VHL/FLAG-nsp4-tagged SARS CoV-2 MPro overexpressed in HEK293T cells assessed as protein degradation at 25 uM pretreated for 2 hrs followed by viral protein transfection measured after 24 hrs by Western blot analysis relative to control; conditions: time 26.0 hrs; summary of the method: as §2
[7] = target: T1, von Hippel-Lindau disease tumor suppressor-SARS-Cov-2 polyprotein (Severe acute respiratory syndrome coronavirus 2); assay: PROTAC activity at human VHL/FLAG-nsp4-tagged SARS CoV-2 MPro overexpressed in HEK293T cells assessed as protein degradation at 25 uM pretreated for 2 hrs followed by viral protein transfection measured after 24 hrs in presence of VH298 by Western blot analysis; conditions: time 26.0 hrs
Summary of the method: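 293T cells pretreated with compound at 25 µM, with or without 50 µM VHL inhibitor VH298. Cells then transfected to express FLAG-nsp4-Mpro and collected 24 h post-transfection. Mpro detected by Western blot, β-actin as loading control.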

SMILES	Activity [1]	Activity [2]	Activity [3]	Activity [4]	DC50 [5] [µM]	Activity [6] [%]	Activity [7]
COc1ccc2c(c1)c(CC(=O)NCCCCCCC(=O)N[C@H](C(=O)N1C[C@H](O)C[C@H]1C(=O)N[C@@H](C)c1ccc(-c3scnc3C)cc1)C(C)(C)C)c(C)n2C(=O)c1ccc(Cl)cc1	Dose-Dependent Effect	inactive	inactive				
COc1ccc2c(c1)c(CC(=O)NCCN1CCN(C(=O)CCC(=O)N[C@H](C(=O)N3C[C@@H](O)C[C@H]3C(=O)N[C@@H](C)c3ccc(-c4scnc4C)cc3)C(C)(C)C)CC1)c(C)n2C(=O)c1ccc(Cl)cc1				inactive			
COc1ccc2c(c1)c(CC(=O)N1CCN(CC(=O)N[C@H](C(=O)N3C[C@H](O)C[C@H]3C(=O)N[C@@H](C)c3ccc(-c4scnc4C)cc3)C(C)(C)C)CC1)c(C)n2C(=O)c1ccc(Cl)cc1		inactive	inactive		7.3	72	inactive
COc1ccc2c(c1)c(CC(=O)NCCN1CCN(C(=O)CCC(=O)N[C@H](C(=O)N3C[C@H](O)C[C@H]3C(=O)N[C@@H](C)c3ccc(-c4scnc4C)cc3)C(C)(C)C)CC1)c(C)n2C(=O)c1ccc(Cl)cc1		inactive	inactive		18.1	67	inactive
